In brackets after ≈: the same amount, converted by molar mass.
Legend:
[1] = system: Klebsiella pneumoniae; assay: Synergistic antibacterial activity against Klebsiella pneumoniae NCTC 13368 assessed as rifampicin MIC at <=0.25 times MIC incubated for overnight by microbroth dilution checkerboard assay; format: functional
Procedure, shortened: (§1)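 Checkerboard microdilution under MIC conditions (TSB, overnight, 37 °C). Two-fold series of each agent were combined on one plate before bacteria were added, and single-agent MICs were measured on the same plate. FIC = sum of combination MIC/alone MIC for each agent, taken from the most synergistic well. Three independent repeats, mean ± SD. ≤0.5 was taken as strong synergy and 0.5–<1 as weak.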

[2] = system: Klebsiella pneumoniae; assay: Synergistic antibacterial activity against […] Klebsiella pneumoniae M6 assessed as rifampicin MIC at <=0.25 times MIC incubated for overnight by microbroth dilution checkerboard assay; format: functional
Procedure, shortened: (§2)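 Checkerboard run under the MIC conditions (TSB, overnight, 37 °C). Antibiotic and lipoguanidine 2-fold series were combined on one plate before bacteria were added. Growth/no-growth was scored as for the MIC (<0.1 OD600). Single-agent MICs were measured on the same plates. Three independent repeats were done.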

[3] = system: Acinetobacter baumannii; assay: Synergistic antibacterial activity against Acinetobacter baumannii AYE assessed as rifampicin MIC at <=0.25 times MIC incubated for overnight by microbroth dilution checkerboard assay; format: functional; procedure, shortened: as §1
[4] = system: Acinetobacter baumannii; assay: Synergistic antibacterial activity against Acinetobacter baumannii ATCC 17978 assessed as rifampicin MIC at <=0.25 times MIC incubated for overnight by microbroth dilution checkerboard assay; format: functional; procedure, shortened: as §1
[5] = system: Pseudomonas aeruginosa; assay: Synergistic antibacterial activity against Pseudomonas aeruginosa PAO1 assessed as rifampicin MIC at <=0.25 times MIC incubated for overnight by microbroth dilution checkerboard assay; format: functional
Procedure, shortened: (§3)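 Checkerboard microdilution in Tryptic Soy Broth, run like the MIC assay. Overnight TSB cultures were back-diluted to OD 0.01 and added 1:1 to the combined two-fold series of both agents, then incubated overnight at 37 °C. Growth/no-growth was called at <0.1 OD600. MICs alone were read on the same plates. FIC index came from the most synergistic well; three independent repeats, mean ± SD.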

[6] = system: Pseudomonas aeruginosa; assay: Synergistic antibacterial activity against Pseudomonas aeruginosa NCTC 13437 assessed as rifampicin MIC at <=0.25 times MIC incubated for overnight by microbroth dilution checkerboard assay; format: functional; procedure, shortened: as §3
[7] = system: Escherichia coli; assay: Synergistic antibacterial activity against Escherichia coli NCTC 12923 assessed as rifampicin MIC at <=0.25 times MIC incubated for overnight by microbroth dilution checkerboard assay; format: functional; procedure, shortened: as §1
[8] = system: Klebsiella pneumoniae; assay: Synergistic antibacterial activity against Klebsiella pneumoniae NCTC 13368 assessed as fold change in rifampicin MIC at <=0.25 times MIC incubated for overnight by microbroth dilution checkerboard assay relative to rifampicin alone; format: functional; procedure, shortened: as §2
[9] = system: Acinetobacter baumannii; assay: Synergistic antibacterial activity against Acinetobacter baumannii AYE assessed as fold change in rifampicin MIC at <=0.25 times MIC incubated for overnight by microbroth dilution checkerboard assay relative to rifampicin alone; format: functional; procedure, shortened: as §1
[10] = system: Acinetobacter baumannii; assay: Synergistic antibacterial activity against Acinetobacter baumannii ATCC 17978 assessed as fold change in rifampicin MIC at <=0.25 times MIC incubated for overnight by microbroth dilution checkerboard assay relative to rifampicin alone; format: functional; procedure, shortened: as §1
[11] = system: Pseudomonas aeruginosa; assay: Synergistic antibacterial activity against Pseudomonas aeruginosa PAO1 assessed as fold change in rifampicin MIC at <=0.25 times MIC incubated for overnight by microbroth dilution checkerboard assay relative to rifampicin alone; format: functional; procedure, shortened: as §3
[12] = system: Pseudomonas aeruginosa; assay: Synergistic antibacterial activity against Pseudomonas aeruginosa NCTC 13437 assessed as fold change in rifampicin MIC at <=0.25 times MIC incubated for overnight by microbroth dilution checkerboard assay relative to rifampicin alone; format: functional; procedure, shortened: as §3
[13] = system: Escherichia coli; assay: Synergistic antibacterial activity against Escherichia coli NCTC 12923 assessed as fold change in rifampicin MIC at <=0.25 times MIC incubated for overnight by microbroth dilution checkerboard assay relative to rifampicin alone; format: functional; procedure, shortened: as §1
[14] = system: Pseudomonas aeruginosa; assay: Antibacterial activity against Pseudomonas aeruginosa NCTC 13437 assessed as bacterial growth inhibition incubated for overnight by microbroth dilution method; format: functional
Procedure, shortened: (§4)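 Broth microdilution in Tryptic Soy Broth. DMSO stocks were diluted in TSB as 2-fold series. Overnight TSB cultures were back-diluted to OD 0.01 and mixed 1:1 with compound. Incubation was overnight at 37 °C. MIC was the lowest concentration without visible growth (<0.1 OD600). DMSO vehicle was checked at equivalent concentrations.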

[15] = system: Acinetobacter baumannii; assay: Antibacterial activity against Acinetobacter baumannii AYE assessed as bacterial growth inhibition incubated for overnight by microbroth dilution method; format: functional; procedure, shortened: as §4
[16] = system: Acinetobacter baumannii; assay: Antibacterial activity against Acinetobacter baumannii ATCC 17978 assessed as bacterial growth inhibition incubated for overnight by microbroth dilution method; format: functional; procedure, shortened: as §4
[17] = system: Pseudomonas aeruginosa; assay: Antibacterial activity against Pseudomonas aeruginosa PAO1 assessed as bacterial growth inhibition incubated for overnight by microbroth dilution method; format: functional; procedure, shortened: as §4
[18] = system: Escherichia coli; assay: Antibacterial activity against Escherichia coli NCTC 12923 assessed as bacterial growth inhibition incubated for overnight by microbroth dilution method; format: functional; procedure, shortened: as §4
[19] = system: Klebsiella pneumoniae; assay: Antibacterial activity against Klebsiella pneumoniae M6 assessed as bacterial growth inhibition incubated for overnight by microbroth dilution method
[20] = system: Klebsiella pneumoniae; assay: Antibacterial activity against ESBL Klebsiella pneumoniae NCTC 13368 assessed as bacterial growth inhibition incubated for overnight by microbroth dilution method
[21] = system: Staphylococcus aureus; assay: Antibacterial activity against methicillin sensitive Staphylococcus aureus ATCC 9144 assessed as bacterial growth inhibition incubated for overnight by microbroth dilution method; format: functional
Procedure, shortened: (§5)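 Microbroth dilution in Tryptic Soy Broth. DMSO stocks were diluted in TSB as 2-fold series. Overnight TSB cultures were back-diluted to OD 0.01 and mixed 1:1 with compound. Incubation was overnight at 37 °C. MIC is the lowest concentration with no visible growth (<0.1 OD600). DMSO at equivalent concentrations was checked.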

[22] = system: Staphylococcus aureus; assay: Antibacterial activity against methicillin resistant Staphylococcus aureus NCTC 13616 assessed as bacterial growth inhibition incubated for overnight by microbroth dilution method; format: functional; procedure, shortened: as §5
[23] = system: Staphylococcus aureus; assay: Antibacterial activity against methicillin resistant Staphylococcus aureus USA 300 assessed as bacterial growth inhibition incubated for overnight by microbroth dilution method; format: functional; procedure, shortened: as §5
[24] = system: Enterococcus faecalis; assay: Antibacterial activity against vancomycin resistant Enterococcus faecalis NCTC 12201 assessed as bacterial growth inhibition incubated for overnight by microbroth dilution method; format: functional; procedure, shortened: as §5
[25] = system: Enterococcus faecium; assay: Antibacterial activity against vancomycin resistant Enterococcus faecium NCTC 12204 assessed as bacterial growth inhibition incubated for overnight by microbroth dilution method; format: functional; procedure, shortened: as §5
[26] = system: Staphylococcus aureus; assay: Antibacterial activity against methicillin sensitive Staphylococcus aureus 1199B assessed as bacterial growth inhibition incubated for overnight by microbroth dilution method; format: functional; procedure, shortened: as §5
[27] = system: Enterococcus faecalis; assay: Antibacterial activity against vancomycin sensitive Enterococcus faecalis NCTC 775 assessed as bacterial growth inhibition incubated for overnight by microbroth dilution method

Row | SMILES | MIC [1] | MIC [2] | MIC [3] | MIC [4] | MIC [5] | MIC [6] | MIC [7] | fold change (FC) [8] | fold change (FC) [9] | fold change (FC) [10] | fold change (FC) [11] | fold change (FC) [12] | fold change (FC) [13] | MIC [14] | MIC [15] | MIC [16] | MIC [17] | MIC [18] | MIC [19] | MIC [20] | further results
1 | CCCCCCCC/C=C\CCCCCCCCNC(=N)NCCCCCCCCCC | 128 µg/mL | 64 µg/mL | 32 µg/mL | 8 µg/mL | 64 µg/mL | 64 µg/mL | 32 µg/mL | 0 | 0 | 0 | 0 | 0 | 0 | – | – | – | – | – | – | – | –
2 | CO[C@H]1/C=C/O[C@@]2(C)Oc3c(C)c(O)c4c(O)c(c(/C=N/N5CCN(C)CC5)c(O)c4c3C2=O)NC(=O)/C(C)=C\C=C\[C@H](C)[C@H](O)[C@@H](C)[C@@H](O)[C@@H](C)[C@H](OC(C)=O)[C@@H]1C [RIFAMPIN] | – | – | – | – | – | – | – | – | – | – | – | – | – | 32 µg/mL (≈ 38.9 µM) | 16 µg/mL (≈ 19.4 µM) | 4 µg/mL (≈ 4.86 µM) | 32 µg/mL (≈ 38.9 µM) | 16 µg/mL (≈ 19.4 µM) | 32 µg/mL (≈ 38.9 µM) | 32 µg/mL (≈ 38.9 µM) | –
3 | CCCCCCCCCCCCCCCCCCNC(=O)NCCCCN | 32 µg/mL | 16 µg/mL | 0.5 µg/mL | 2 µg/mL | 16 µg/mL | 16 µg/mL | 16 µg/mL | 0 | 0 | 0 | 0 | 0 | 0 | – | – | – | – | – | – | – | –
4 | CCCCCCCC/C=C\CCCCCCCCNC(=N)NCCN(CCN)CCN | – | – | – | – | – | – | – | – | – | – | – | – | – | 32 µg/mL (≈ 72.9 µM) | 128 µg/mL (≈ 292 µM) | 64 µg/mL (≈ 146 µM) | 64 µg/mL (≈ 146 µM) | 8 µg/mL (≈ 18.2 µM) | > 128 µg/mL | > 128 µg/mL | MIC [21]: 8 µg/mL (≈ 18.2 µM); MIC [22]: 4 µg/mL (≈ 9.12 µM); MIC [23]: 4 µg/mL (≈ 9.12 µM); MIC [24]: 4 µg/mL (≈ 9.12 µM); MIC [25]: 4 µg/mL (≈ 9.12 µM); MIC [26]: 4 µg/mL (≈ 9.12 µM); MIC [27]: 4 µg/mL (≈ 9.12 µM)
5 | CCCCCCCCCCCC(=O)NCCCC | 32 µg/mL | 32 µg/mL | 16 µg/mL | 4 µg/mL | 32 µg/mL | 32 µg/mL | 32 µg/mL | 0 | 0 | 0 | 0 | 0 | 0 | – | – | – | – | – | – | – | –
6 | CCCCCCCC/C=C\CCCCCCCCNC(=N)NCCCCCCCCNC(=N)NCCCCCCCC/C=C\CCCCCCCC | – | – | – | – | – | – | – | – | – | – | – | – | – | > 128 µg/mL | > 128 µg/mL | 128 µg/mL (≈ 176 µM) | > 128 µg/mL | 128 µg/mL (≈ 176 µM) | > 128 µg/mL | > 128 µg/mL | MIC [21]: 64 µg/mL (≈ 87.8 µM); MIC [22]: > 64 µg/mL; MIC [23]: 64 µg/mL (≈ 87.8 µM); MIC [24]: > 64 µg/mL; MIC [25]: 32 µg/mL (≈ 43.9 µM); MIC [26]: 32 µg/mL (≈ 43.9 µM); MIC [27]: 64 µg/mL (≈ 87.8 µM)
7 | CCCCCCCCCCNC(=N)NCCCC(=O)O | 32 µg/mL | 32 µg/mL | 8 µg/mL | 2 µg/mL | 32 µg/mL | 32 µg/mL | 32 µg/mL | 0 | 0 | 0 | 0 | 0 | 0 | – | – | – | – | – | – | – | –

— ChEMBL document CHEMBL5357066, “Development of Novel Membrane Disrupting Lipoguanidine Compounds Sensitizing Gram-Negative Bacteria to Antibiotics” (ACS Med Chem Lett, 2024)
